# Assay outcomes (PubChem)
# Lung fibro prol = blocks proliferation of human lung fibroblasts. 85,000 compounds, 1.1% hits. viability, % at 10 µM. AID 719. LL 47 human lung fibroblast viability, ATP luminescence; active compounds read low;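 active means viability at or below 50% in the single dose screen; inactive means viability above 50%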;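 further: compound exposure lasted 72 h before the ATP readout; 100% = median luminescence of untreated cell-only wells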
#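 Test system: LL 47 human lung fibroblasts; Quantity: 1,150 cells/well; Buffer or medium: IMEM plus 15% FBS; Dosing: tenfold compound dosing solution, DMSO at 0.1%; Timing: overnight cell rest, 72 h compound treatment at 37 °C; Detection: ATP-based CellTiter-Glo luminescent readout; Read-out basis: viability percentage against median untreated-cell control; Controls: cell-only wells, no compound.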
# H69AR growth 86K = growth inhibitors of human H69AR lung tumor cells. viability, % at 10 µM. 85,000 compounds, 6% hits. AID 598. H69AR lung tumor viability, ATP luminescence, 72 h; active compounds read low;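 active means viability at or below 40%; inactive means viability above 40%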;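 further: multidrug resistant small cell line overexpressing MRP-1 efflux transporter; 100% = mean luminescence of untreated control wells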
# HUVEC inhibit = human endothelial cell proliferation inhibition; 86,000 compounds, 1.1% hits; AID 648; HUVEC proliferation, CellTiter-Glo luminescence, 72 h; active compounds read low; viability, % at 10 µM (by protocol);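 active means viability at or below 30%; inactive means viability above 30%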;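 further: 100% = median luminescence of DMSO-only cell control wells on each plate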
# bCat KO growth = beta-catenin-lacking colon tumor cell growth suppression. HCT116 beta-catenin knockout viability, CellTiter-Glo, 60 h; active compounds read low. AID 818. 140,000 compounds, 1.5% hits. viability, % at 10 µM;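 active means viability at or under a set limit, the compound median less 4 SD, cut at about 6% in these data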;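 further: 0% = Hyamine 1622 control at 20 µM and 100% = untreated cell control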
# Candida biofilm = kills Candida albicans biofilms | 85,000 compounds, 0.14% hits | inhibition, % at 6 µM | C. albicans biofilm + clotrimazole, Alamar Blue | AID 834;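 active means inhibition above 20%; inactive means inhibition below 20%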;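 further: preformed 24 hr biofilms exposed to compound for 48 hr; 0% = biofilm without compound and 100% = blank killed by clotrimazole plus chlorhexidine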
# PTEN del growth = suppresses growth of cells with PTEN deletion | HCT116 PTEN-null viability, CellTiter-Glo, 60 h; active compounds read low | viability, % at 10 µM | 140,000 compounds, 1.2% hits;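 active means viability at or below a set limit, 4 SD under the median of all tested compounds, cut at about 3.7% in these data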;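 further: PTEN knockout HCT116 line with beta catenin targeted HCT116 as companion control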
# * = called active by the depositor; . = not tested or not shown. The full list was thinned out, with hits kept by preference.
SMILES,Lung fibro prol,H69AR growth 86K,HUVEC inhibit,bCat KO growth,Candida biofilm,PTEN del growth
CC(C)C(=O)N1CCN(c2ccc(NC(=O)c3ccc4c(c3)OCCO4)cc2Cl)CC1,19.4*,6.2*,3.2*,1.3*,-4.3,1.7*
COC(=O)/C=c1\sc2ncnn2c1=O,98.1,7.9*,97.4,94.9,4.6,104.4
Cc1c(Cc2ccccc2)sc(NC(=O)/C=C/c2cccc3ccccc23)c1C(N)=O,.,.,.,42.9,.,45.4
CCN(CC)CCNc1nc2cc(OC)c(OC)cc2c2nc(-c3ccccc3)nn12,2.7*,15.5*,10.8*,1.7*,6.5,1.2*
CCCOCCOC(=O)c1[nH]c2c(c1C)C(=O)CC(c1cc(OC)ccc1OC)C2 (stereo not given),63.4,18.8*,45.1,11.9,6.4,18.3
N#CC1=C(SCC(=O)c2ccc(Br)cc2)NC2=C(C(=O)CCC2)C1c1ccco1 (stereo not given),56.9,16.7*,51.0,20.0,8.4,20.5
S=C(NCc1ccco1)Nc1ccc(Cl)cc1,.,.,.,70.4,.,81.0
CCCCN(C(=O)c1cccc2c(=O)c(C)c(-c3ccccc3)oc12)c1ccccc1,.,.,.,12.0,.,15.8
COc1ccc(C(=O)N(NC(=O)Oc2ccccc2)C(C)(C)C)cc1,.,.,.,96.8,.,101.2
Cc1ccc(NC(=O)CSc2nc(O)c(Cc3ccccc3)c(=O)n2-c2ccccc2)cc1,.,.,.,95.6,.,101.2
COc1ccc(CNC(=O)COC(=O)C2CCC(C(C)(C)C)CC2)cc1 (stereo not given),.,.,.,97.3,.,88.9
Cc1c(Cl)cccc1N(CC(=O)NC1CCCCC1)S(C)(=O)=O,101.7,98.9,95.4,90.9,9.1,85.1
CC(=O)OCC(=O)Nc1ccc(C(C)=O)cc1,101.5,38.9*,96.9,92.9,5.8,83.0
CCNC(=O)c1c(C)[nH]c(C(=O)OCC)c1C,112.4,92.8,98.7,95.4,8.7,96.9
Cc1cccc(OCC(O)Cn2c(=N)n(CCN3CCCCC3)c3ccccc32)c1 (stereo not given),69.2,5.5*,50.9,1.9*,-0.4,1.5*
O=C(CC(NC(=O)C(F)(F)F)c1ccccc1)Nc1nnc(CCc2ccccc2)s1 (stereo not given),.,.,.,97.2,.,88.6
C=C(C(=O)c1ccccc1)C(CC(=O)c1ccccc1)c1ccccc1 (stereo not given),.,.,.,4.8*,.,3.1*
Cc1ccc2c(Cl)c(C)c(N3CCCC3)nc2n1,.,.,.,89.5,.,89.3
COc1ccc(-c2nc(=S)[nH][nH]2)cc1,99.9,77.4,97.6,91.1,9.9,94.4
CCOC(=O)C1=C(C)NC(=O)NC1c1ccoc1 (stereo not given),.,.,.,99.2,.,.
c1cc2c(cc1C1CCCCC1)c1c3n2CCCNC3CCC1 (stereo not given),2.6*,1.3*,2.7*,0.5*,0.3,0.7*
CCN(CC)CCCN(C(=O)c1cccs1)c1nc(-c2ccc(OC)cc2)cs1,69.2,29.2*,14.9*,29.8,9.5,29.9
CCOc1ccc2[nH]c(=O)c(CN(Cc3ccccc3OC)C(=O)c3ccccc3)cc2c1,50.9,27.0*,51.7,20.8,4.1,23.5
CCOc1ccc(C(=O)Nc2cc(C)on2)cc1,.,36.0*,98.6,77.9,5.2,84.4
COCCNC(=O)c1cc2c(=O)n3cccc(C)c3nc2n1C,73.3,26.9*,51.5,.,3.6,.
SMILES,Lung fibro prol,H69AR growth 86K,HUVEC inhibit,bCat KO growth,Candida biofilm,PTEN del growth
O=C(CN1CCN(S(=O)(=O)c2ccc(Br)cc2)CC1)N/N=C/c1cccnc1,.,.,.,91.0,.,90.9
COC(=O)[C@H](C)NC(=O)Nc1cccc(C(F)(F)F)c1,103.6,90.6,103.6,81.4,5.1,94.0
COc1ccc(Cl)cc1N1Cc2ccccc2C1,96.0,99.8,89.6,80.7,6.5,89.4
O=C(Nc1nnc(-c2ccco2)s1)c1ccccc1,102.5,100.7,92.6,98.8,1.9,103.2
Cc1ccc(C(=O)C(C(=O)/C=C/c2ccccc2)=C2SCCCS2)cc1,32.4*,2.3*,23.2*,2.9*,10.5,3.5*
CCCCN1C(=O)C2(NNc3ccccc3O2)c2ccccc21 (stereo not given),.,.,.,87.5,.,103.7
Oc1ccccc1Nc1nc(NCC2CCCO2)c2ccccc2n1 (stereo not given),94.8,46.3,85.2,47.0,-1.9,46.9
COc1ccc(N2C(=O)NC3CC2(C)Oc2ccccc23)cc1OC (stereo not given),102.8,25.8*,95.9,43.4,2.5,40.0
O=C1CN(C(=O)c2cnccn2)c2ccccc2N1,.,106.5,91.8,94.3,5.3,115.1
COc1cc(-c2nnc(CSc3nnc(Nc4ccc(Oc5ccccc5)cc4)s3)o2)cc(OC)c1OC,.,.,.,70.1,.,66.9
COC(=O)c1ccc(C(=O)NC(=S)Nc2ccc3nc(SC)sc3c2)cc1,.,.,.,0.9*,.,1.5*
Cc1c(CCOC(=O)C23CC4CC(CC(C4)C2)C3)sc[n+]1Cc1ccccc1,.,.,.,76.3,.,77.7
CCCCNC(=O)CN1C(=O)NC2(CCCc3ccccc32)C1=O (stereo not given),109.9,110.1,104.4,96.4,0.4,86.7
COc1ccc(N(C(=O)c2ccco2)C(C(=O)NC2CCCCC2)c2cccs2)cc1OC (stereo not given),103.5,83.6,115.3,103.8,1.7,101.8
CCC(/C=C1\Sc2ccc(OC)cc2N1CCO)=C\c1sc2ccc(OC)cc2[n+]1CCO,.,.,.,2.5*,.,0.9*
O=C(CN(c1cccc(C(F)(F)F)c1)S(=O)(=O)c1ccc(Cl)c([N+](=O)[O-])c1)NCc1ccc(F)cc1,.,.,.,49.0,.,43.9
CCN(CC)CCNC(=O)c1c(O)c2cccc3c2n(c1=O)CCC3,93.5,30.7*,102.6,104.0,4.7,103.8
CCOC(=O)C1CCCN(C(=O)c2sc3nc(-c4ccc(F)cc4)cn3c2C)C1 (stereo not given),97.5,52.4,89.8,88.3,7.9,82.5
O=C1C(Cl)=C(N2CCN(c3ccccc3[N+](=O)[O-])CC2)C(=O)c2ccccc21,.,.,.,0.9*,.,1.2*
CC(O)CNc1nc2ccccc2n1-c1ncnc2sc3c(c12)CCC3 (stereo not given),80.8,37.9*,53.3,47.3,0.9,57.0
CCC(C)NC(=O)c1c(N)n(/N=C/c2ccccn2)c2nc3ccccc3nc12 (stereo not given),98.7,11.3*,12.2*,22.4,0.2,12.5
Cc1cc(C(=O)Nn2c(-c3ccc(Br)cc3)nc3ccccc3c2=O)ccc1[N+](=O)[O-],.,.,.,73.1,.,74.7
COc1ccc(CNC(=O)CCSCc2cccc(Cl)c2)c(OC)c1,.,.,.,94.5,.,93.2
N#Cc1c(-c2ccco2)cc(-c2cccnc2)nc1N,94.8,46.8,89.4,70.5,1.3,77.8
COc1cc(NC(=O)c2ccco2)c(OC)cc1NC(=O)c1cc(OC)c(OC)c(OC)c1,106.9,24.1*,71.4,65.7,7.5,83.0
O=C(N/N=C/c1ccc(Cl)cc1)c1sccc1OCc1ccc(F)cc1,.,.,.,6.0*,.,5.6
